Experiment [1] concerns A549. Kind of experiment: Antiproliferative activity against human A549 cells after 72 hrs by MTT assay. Type of experiment: functional, cell-based. Particulars: A549, 72 h. An outline of the steps: (§1)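 MTT proliferation assay; cells exposed to compounds for 72 h. IC50 is the concentration inhibiting tumor cell proliferation by 50%. Means ± SDs of three independent experiments. 5-Fluorouracil used as positive control.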
On the technique in general: Tetrazolium dyes change colour on reduction, which living cells bring about.

Experiment [2] relates to B16-F10. Kind of experiment: Antiproliferative activity against mouse B16/F10 cells after 72 hrs by MTT assay. Type of experiment: functional, cell-based. To be noted: B16-F10, 72 h. In short, it runs like this: as §1
Experiment [3] concerns MCF7. Kind of experiment: Antiproliferative activity against human MCF7 cells after 72 hrs by MTT assay. Type of experiment: functional, cell-based. To be noted: MCF7, 72 h. In short, it runs like this: as §1
Experiment [4] has as its system PC-3. Kind of experiment: Antiproliferative activity against human PC3 cells after 72 hrs by MTT assay. Type of experiment: functional, cell-based. Particulars: PC-3, 72 h. An outline of the steps:
as §1

Experiment [5] has as its system PC-3. The experiment can be described thus: Induction of autophagy in human PC3 cells assessed as increase in LC3-2 expression level by Western blot analysis. Type of experiment: functional, cell-based. In short, it runs like this: (§2)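 Western blot of PC-3 lysates for beclin-1, LC3B-I, LC3B-II and P62 after treatment at increasing concentrations.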
The subject of experiment [6] is PC-3. Kind of experiment: Induction of mitochondrial membrane potential loss in human PC3 cells at 3 uM after 24 hrs by JC-1 staining-based flow cytometric analysis (reference value: 50.5%). Type of experiment: functional.
The test system of experiment [7] is PC-3. The experiment can be described thus: Cytotoxicity against human PC3 cells assessed as reduction in cell viability at 3 uM after 48 hrs by MTT assay relative to control. Type of experiment: functional. In short, it runs like this:
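MTT viability read-out in PC-3 cells incubated with a range of concentrations for 48 h; viability expressed relative to untreated control cells.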

Experiment [8] concerns PC-3. The experiment can be described thus: Induction of apoptosis in human PC3 cells assessed as necrotic cells at 3 uM after 48 hrs by Annexin V-FITC/propidium iodide staining-based flow cytometric analysis (reference value: 0.1%). Type of experiment: functional. In general terms: Flow cytometry measures light scatter and fluorescence of single cells or particles in a stream.

Experiment [9] relates to PC-3. The experiment can be described thus: Induction of apoptosis in human PC3 cells assessed as viable cells at 3 uM after 48 hrs by Annexin V-FITC/propidium iodide staining-based flow cytometric analysis (reference value: 78.2%). Type of experiment: functional. To be noted: PC-3, 48 h, read-out: Activity.
For experiment [10], the system named is PC-3. Kind of experiment: Induction of apoptosis in human PC3 cells assessed as late apoptotic cells at 3 uM after 48 hrs by Annexin V-FITC/propidium iodide staining-based flow cytometric analysis (reference value: 9.3%). Type of experiment: functional.
For experiment [11], the system named is PC-3. Kind of experiment: Induction of autophagy in human PC3 cells assessed as decrease in P62 protein level at 1 uM by Western blot analysis. Type of experiment: functional, cell-based. An outline of the steps: as §2
The subject of experiment [12] is PC-3. The experiment can be described thus: Induction of apoptosis in human PC3 cells assessed as late apoptotic cells at 1 uM after 48 hrs by Annexin V-FITC/propidium iodide staining-based flow cytometric analysis (reference value: 9.3%). Type of experiment: functional.
The subject of experiment [13] is PC-3. The experiment can be described thus: Induction of apoptosis in human PC3 cells assessed as late apoptotic cells at 4 uM after 48 hrs by Annexin V-FITC/propidium iodide staining-based flow cytometric analysis (reference value: 9.3%). Type of experiment: functional.
Experiment [14] has as its system PC-3. The experiment can be described thus: Induction of mitochondrial membrane potential loss in human PC3 cells at 4 uM after 24 hrs by JC-1 staining-based flow cytometric analysis (reference value: 50.5%). Type of experiment: functional.
Experiment [15] deals with PC-3. The experiment can be described thus: Induction of apoptosis in human PC3 cells assessed as early apoptotic cells at 1 uM after 48 hrs by Annexin V-FITC/propidium iodide staining-based flow cytometric analysis (reference value: 12.4%). Type of experiment: functional.
The test system of experiment [16] is PC-3. The experiment can be described thus: Induction of morphological changes in human PC3 cells at 3 uM by microscopic analysis. Type of experiment: functional, cell-based.
For experiment [17], the system named is PC-3. The experiment can be described thus: Induction of mitochondrial membrane potential loss in human PC3 cells at 2 uM after 24 hrs by JC-1 staining-based flow cytometric analysis (reference value: 50.5%). Type of experiment: functional.
The subject of experiment [18] is PC-3. Kind of experiment: Induction of mitochondrial membrane potential loss in human PC3 cells at 1 uM after 24 hrs by JC-1 staining-based flow cytometric analysis (reference value: 50.5%). Type of experiment: functional.
Experiment [19] deals with PC-3. The experiment can be described thus: Induction of apoptosis in human PC3 cells assessed as necrotic cells at 2 uM after 48 hrs by Annexin V-FITC/propidium iodide staining-based flow cytometric analysis (reference value: 0.1%). Type of experiment: functional.
The subject of experiment [20] is PC-3. The experiment can be described thus: Induction of apoptosis in human PC3 cells assessed as necrotic cells at 4 uM after 48 hrs by Annexin V-FITC/propidium iodide staining-based flow cytometric analysis (reference value: 0.1%). Type of experiment: functional.
Experiment [21] deals with PC-3. The experiment can be described thus: Induction of apoptosis in human PC3 cells assessed as late apoptotic cells at 2 uM after 48 hrs by Annexin V-FITC/propidium iodide staining-based flow cytometric analysis (reference value: 9.3%). Type of experiment: functional.
In experiment [22] the test system is PC-3. The experiment can be described thus: Induction of apoptosis in human PC3 cells assessed as viable cells at 1 uM after 48 hrs by Annexin V-FITC/propidium iodide staining-based flow cytometric analysis (reference value: 78.2%). To be noted: PC-3, 48 h, read-out: Activity. Type of experiment: functional.
Experiment [23] has as its system PC-3. The experiment can be described thus: Induction of apoptosis in human PC3 cells assessed as early apoptotic cells at 3 uM after 48 hrs by Annexin V-FITC/propidium iodide staining-based flow cytometric analysis (reference value: 12.4%). Type of experiment: functional.
Experiment [24] concerns PC-3. The experiment can be described thus: Induction of autophagy in human PC3 cells assessed as increase in beclin-1 expression level by Western blot analysis. Type of experiment: functional, cell-based. An outline of the steps:
as §2
A general note: Immunoblotting shows a protein as a band on a membrane.

For experiment [25], the system named is PC-3. Kind of experiment: Induction of autophagy in human PC3 cells assessed as increase LC3-2 accumulation at 4 uM by confocal microscopic analysis. Type of experiment: functional, cell-based. Particulars: TDE = time-dependent effect. In short, it runs like this:
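LC3 immunofluorescence in PC-3 cells imaged by confocal microscopy over time up to 24 h to follow autophagosome formation.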

Experiment [26] deals with PC-3. The experiment can be described thus: Induction of apoptosis in human PC3 cells assessed as necrotic cells at 1 uM after 48 hrs by Annexin V-FITC/propidium iodide staining-based flow cytometric analysis (reference value: 0.1%). Type of experiment: functional.
For experiment [27], the system named is PC-3. The experiment can be described thus: Induction of apoptosis in human PC3 cells assessed as viable cells at 4 uM after 48 hrs by Annexin V-FITC/propidium iodide staining-based flow cytometric analysis (reference value: 78.2%). Type of experiment: functional. Particulars: PC-3, 48 h, read-out: Activity.
Experiment [28] concerns PC-3. Kind of experiment: Induction of apoptosis in human PC3 cells assessed as early apoptotic cells at 2 uM after 48 hrs by Annexin V-FITC/propidium iodide staining-based flow cytometric analysis (reference value: 12.4%). Type of experiment: functional.
Experiment [29] relates to PC-3. The experiment can be described thus: Induction of apoptosis in human PC3 cells assessed as early apoptotic cells at 4 uM after 48 hrs by Annexin V-FITC/propidium iodide staining-based flow cytometric analysis (reference value: 12.4%). Type of experiment: functional.
The subject of experiment [30] is PC-3. Kind of experiment: Induction of apoptosis in human PC3 cells assessed as viable cells at 2 uM after 48 hrs by Annexin V-FITC/propidium iodide staining-based flow cytometric analysis (reference value: 78.2%). Type of experiment: functional. Particulars: PC-3, 48 h, read-out: Activity.

pIC50: −log10 of the molar value. Activity calls are given as the source filed them. The calls are words filed in the database; no cut-off is given here. Where only a bound is given, the exact number is not on record here.

Usually pIC50 stands for the IC50 on a negative log10 scale, so that one unit is a factor of ten. Read a low pIC50 as a high IC50. Regarding `CCCCCCCCCCCNC[C@@H]1OC[C@H](N)[C@@H]1O`, the negative-log IC50 (pIC50) in [1] was 4.95; in [2] it was 4.71; in experiment [3], 5.17; in experiment [4], 5.48.
Take `CCCCCCCCCNC[C@@H]1OC[C@H](N)[C@H]1O`: the pIC50 was less than 3.89 in experiment [1], less than 3.89 in experiment [2], 4.22 in [3] and 5.12 in experiment [4].
Consider `CCCCCCCCCCNC[C@@H]1OC[C@H](N)[C@@H]1O`, for which the pIC50 in experiment [1] is 4.32; in experiment [2] it was 4.53; in [3], 4.47; in experiment [4], 4.93.
For `CCCCCCCCNC[C@@H]1OC[C@H](N)[C@@H]1O` the same measures were less than 3.89, less than 3.89, 4.02 and 4.86.
The like results for `CCCCCCCCCCNC[C@@H]1OC[C@H](N)[C@H]1O` were, in that order, less than 3.89, less than 3.89, 4.37 and less than 3.89.
Consider `CCCCCCCNC[C@@H]1OC[C@H](N)[C@@H]1O`, for which the negative logarithm of the IC50 (pIC50) is less than 3.89 in [1], less than 3.89 in [2], less than 3.89 in [3] and 4.65 in experiment [4].
As to `CCCCCCCCCNC[C@@H]1OC[C@H](N)[C@@H]1O`, the pIC50 is 4.66 in [1], 4.26 in experiment [2], 4.90 in experiment [3] and 5.69 in [4].
The like results for `CCCCCCCCNC[C@@H]1OC[C@H](N)[C@H]1O` were, in that order, 4.14, less than 3.89, less than 3.89 and 4.89.
Take `CCCCCCCCCCCCNC[C@@H]1OC[C@H](N)[C@@H]1O`: the Activity result in [5] was “Dose-dependent effect”; in experiment [6], 88.2%; in [7] it was 56%; in [8], 0.6%; in experiment [10], 15.7%; in experiment [12] it was 8%. Further, the Activity in [13] was 81.9%; in [14], 93%; in experiment [15], 2.6%; in experiment [17] it was 78.6%; in [18], 69.1%; in experiment [19], 0.3%. For the same molecule, the Activity in experiment [20] was 0.2%; in experiment [21] it was 9.6%; in experiment [23], 3%; in experiment [24], “Dose-dependent effect”; in experiment [25], “Tde”; in [26], 0.2%. The Activity in experiment [28] came out at 2.3%; in [29] it was 9.3%. Moreover, the negative logarithm of the IC50 (pIC50) is 5.23 in experiment [1], 4.97 in [2], 5.74 in [3] and 6.07 in experiment [4]. In addition, the viability at 3 µM in [9] turned out to be 80.8%. For the same molecule, the outcome in experiment [11] and in [16] was Active. The viability at 1 µM in experiment [22] was found to be 89.2%. The viability at 4 µM in experiment [27] was 8.5%. Also, the viability at 2 µM in [30] is 87.7%.
As for `CCCCCCCCCCCCCCNC[C@@H]1OC[C@H](N)[C@@H]1O`, the negative-log IC50 (pIC50) in experiment [1] is 5.55; in experiment [2], 4.84; in [3] it was 6.14; in experiment [4], 5.92.
The like results for `CCCCCCCCCCCCCCNC[C@@H]1OC[C@H](N)[C@H]1O` were, in that order, 4.70, 4.19, 5.05 and 5.70.
For `O=c1[nH]cc(F)c(=O)[nH]1` [FLUOROURACIL] the same measures were 6.37, 5.20, 5.21 and 6.28.
In the case of `CCCCCCCCCCCCNC[C@@H]1OC[C@H](N)[C@H]1O`, the negative logarithm of the IC50 (pIC50) in [1] was 4.39; in [2] it was 4.24; in experiment [3] it was 4.90; in [4], 5.62.
The like results for `CCCCCCCNC[C@@H]1OC[C@H](N)[C@H]1O` were, in that order, less than 3.89, less than 3.89, less than 3.89 and less than 3.89.
Consider `CCCCCCCCCCCCCC[C@@H]1OC[C@H](N)[C@@H]1O` [PACHASTRISSAMINE], for which the negative-log IC50 (pIC50) in experiment [1] was 5.73; in [2] it was 6.30; in experiment [3], 5.63; in experiment [4], 6.15.
Take `CCCCCCCCCCCNC[C@@H]1OC[C@H](N)[C@H]1O`: the pIC50 in [1] is 5.02; in experiment [2] it was 4.05; in experiment [3], 4.88; in [4], 5.00.

Values taken from ChEMBL document CHEMBL4184090, “Discovery of novel jaspine B analogues as autophagy inducer” (Bioorg Med Chem Lett, 2018).
